In ChEMBL document CHEMBL1949600, “Lipophilic hydroxytyrosol esters: fatty acid conjugates for potential topical administration” (J Nat Prod, 2011):

Tests used:
[1] = Octanol-water partition coefficient, log Kow of the compound by HPLC analysis; format: physicochemical; conditions: read-out: log KOW
How it was run: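 Reversed-phase HPLC method for log Kow, calibrated with reference standards of known log Kow. Naphthalene (log Kow 3.3) was the most lipophilic standard. Compounds too lipophilic to be resolved were assigned a log Kow above 3.3.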

[2] = Percutaneous permeability through human SCE membrane in Franz diffusion cell after 12 hrs by UV-Vis spectrophotometry relative to hydroxytyrosol; format: ADME
How it was run: (§1)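 Franz cells (0.75 cm² area, 4.75 mL receptor) with human stratum corneum/viable epidermis from fresh abdominal surgical skin, used within 24 h of removal. Non-occlusive, 36 ± 1 °C. Receptor sampled hourly up to 12 h, each sample replaced with fresh phase. UV-vis at each compound's λmax against calibration (0.5–25 μg/mL in EtOH). At least three cells, triplicate, mean ± SD.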

[3] = Percutaneous permeability through human SCE membrane in Franz diffusion cell after 12 hrs by UV-Vis spectrophotometry; format: ADME; how it was run: as §1

| logP [1] | fold change (FC) [2] | permeability [3] | Structure (SMILES) |
| --- | --- | --- | --- |
| > 3.3 | 1.7 |  | CCCCCCCCCCCCCCCC(=O)OCCc1ccc(O)c(O)c1 [HYDROXYTYROSOL PALMITATE] |
| > 3.3 | 3.6 |  | CCCCCCCC/C=C\CCCCCCCC(=O)OCCc1ccc(O)c(O)c1 |
| > 3.3 | 2.2 | 60.52% | CCCCC/C=C\C/C=C\CCCCCCCC(=O)OCCc1ccc(O)c(O)c1 |
| 1.64 | 1.8 |  | CCCC(=O)OCCc1ccc(O)c(O)c1 [HYDROXYTYROSOL BUTANOATE] |
| > 3.3 |  |  | CCCCCCCC/C=C/CCCCCCCC(=O)OCCc1ccc(O)c(O)c1 |
| > 3.3 | 1.7 |  | CCCCCCCCCCCCCCCCCC(=O)OCCc1ccc(O)c(O)c1 [HYDROXYTYROSOL STERATE] |
| > 3.3 | 2.2 | 64.18% | CCCCCCCCCC(=O)OCCc1ccc(O)c(O)c1 [HYDROXYTYROSOL DECANOATE] |

| Structure (SMILES) | logP [1] | fold change (FC) [2] | permeability [3] |
| --- | --- | --- | --- |
| OCCc1ccc(O)c(O)c1 [HYDROXYTYROSOL] | 0.809 |  |  |
